Measured values as given in ChEMBL document CHEMBL1125581 (J Med Chem, 1991).

Experiments:
[1] = target: T1, Muscarinic acetylcholine receptor M4 (Rattus norvegicus, UniProt P08485); assay: Inhibition of binding of [3H]N-Methyl-scopolamine to muscarinic acetylcholine receptor M4 of rat […] NG108-15 cells; type: cell-based
T1 sequence (P08485 whole entry): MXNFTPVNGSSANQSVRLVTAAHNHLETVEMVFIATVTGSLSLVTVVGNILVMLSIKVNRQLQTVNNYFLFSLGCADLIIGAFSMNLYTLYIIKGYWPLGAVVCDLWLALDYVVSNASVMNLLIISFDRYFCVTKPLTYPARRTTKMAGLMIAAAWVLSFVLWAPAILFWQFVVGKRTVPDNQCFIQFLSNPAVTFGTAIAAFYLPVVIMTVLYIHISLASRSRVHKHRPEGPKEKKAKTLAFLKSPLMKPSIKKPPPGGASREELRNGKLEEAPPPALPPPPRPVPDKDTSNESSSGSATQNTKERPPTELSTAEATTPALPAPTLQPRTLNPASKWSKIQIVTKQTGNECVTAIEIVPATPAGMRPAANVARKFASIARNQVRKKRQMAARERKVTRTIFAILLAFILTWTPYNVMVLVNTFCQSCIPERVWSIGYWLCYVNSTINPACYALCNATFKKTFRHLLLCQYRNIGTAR

[2] = target: T2, Muscarinic acetylcholine receptor M2 (Rattus norvegicus, UniProt P10980); assay: Inhibition of binding of [3H]N-methylscopolamine to muscarinic acetylcholine receptor M2 of rat heart tissue membrane.; type: tissue-based
T2 sequence (P10980 whole entry): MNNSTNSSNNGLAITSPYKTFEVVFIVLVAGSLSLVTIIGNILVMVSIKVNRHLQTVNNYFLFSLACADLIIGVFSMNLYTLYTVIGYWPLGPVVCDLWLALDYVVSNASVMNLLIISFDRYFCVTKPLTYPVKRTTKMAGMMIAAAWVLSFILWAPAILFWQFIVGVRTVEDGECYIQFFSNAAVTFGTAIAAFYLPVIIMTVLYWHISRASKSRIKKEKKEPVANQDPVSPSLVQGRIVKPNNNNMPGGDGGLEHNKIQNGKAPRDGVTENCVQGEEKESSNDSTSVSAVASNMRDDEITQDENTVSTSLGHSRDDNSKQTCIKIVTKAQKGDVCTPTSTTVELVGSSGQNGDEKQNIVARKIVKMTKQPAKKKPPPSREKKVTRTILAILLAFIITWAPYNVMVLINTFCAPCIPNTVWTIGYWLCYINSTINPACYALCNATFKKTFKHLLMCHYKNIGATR
Outline: (§1)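 Rat heart membranes (150–300 μg protein) incubated 90 min at 37 °C in DMEM-Hepes with 0.5 nM [3H]NMS and varied unlabeled analogue concentrations. Bound radioligand collected by rapid GF/B filtration, washed with ice-cold 0.9% NaCl, and scintillation counted. Nonspecific binding with 1 μM atropine subtracted. Ki values come from one to three determinations, each in triplicate.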

[3] = target: T3, Muscarinic acetylcholine receptor M3 (Rattus norvegicus, UniProt P08483); assay: Compound was tested for the inhibition of binding of [3H]N-Methyl-scopolamine to mmuscarinic acetylcholine receptor M3 of transfected rat A9L cells; type: cell-based
Outline: (§2)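 Confluent A9L (transfected m1/m3) or NG108-15 (m4) cultures were lysed in 2 mM Tris-HCl pH 7.1/1 mM EDTA, 30 min, 2 °C, then homogenized. Crude membranes were spun at 50000g. Membranes (150–300 μg protein) were incubated with 0.5 nM [3H]NMS and varied analogue in DMEM-Hepes for 90 min at 37 °C, then filtered. Nonspecific binding was set with 1 μM atropine. Ki values are from 1–3 triplicate determinations.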

[4] = target: T4, Muscarinic acetylcholine receptor M1 (Rattus norvegicus, UniProt P08482); assay: Inhibition of binding of [3H]N-methylscopolamine to muscarinic acetylcholine receptor M1 of transfected rat A9L cells.; type: cell-based
T4 sequence (P08482 whole entry): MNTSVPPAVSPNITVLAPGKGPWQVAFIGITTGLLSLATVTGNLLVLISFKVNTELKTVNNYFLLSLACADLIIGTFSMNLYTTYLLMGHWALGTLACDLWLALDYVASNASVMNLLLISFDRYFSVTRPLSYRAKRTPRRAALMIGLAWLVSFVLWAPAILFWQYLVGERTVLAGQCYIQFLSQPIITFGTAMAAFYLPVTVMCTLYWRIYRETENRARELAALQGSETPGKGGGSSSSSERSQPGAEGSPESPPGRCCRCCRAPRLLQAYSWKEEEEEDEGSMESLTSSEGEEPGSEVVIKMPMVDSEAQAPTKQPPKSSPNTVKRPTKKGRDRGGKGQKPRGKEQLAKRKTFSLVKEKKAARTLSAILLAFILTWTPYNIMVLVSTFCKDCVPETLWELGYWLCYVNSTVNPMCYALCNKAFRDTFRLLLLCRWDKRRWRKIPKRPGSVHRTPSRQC

[5] = target: T2, Muscarinic acetylcholine receptor M2; assay: The compound was tested for the inhibition of binding of [3H]N-Methyl-scopolamine to muscarinic acetylcholine receptor M2 of rat heart tissue membranes.; type: cell membranes, Membrane; outline: as §1
[6] = target: T4, Muscarinic acetylcholine receptor M1; assay: The compound was tested for the inhibition of binding of [3H]N-Methyl-scopolamine to muscarinic acetylcholine receptor M1 of transfected A9L cells.; type: cell-based; outline: as §2
[7] = target: T3, Muscarinic acetylcholine receptor M3; assay: The compound was tested for the inhibition of binding of [3H]N-Methyl-scopolamine to Muscarinic acetylcholine receptor M3 of transfected A9L cells.; type: cell-based
Outline: (§3)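 Crude membranes (150–300 μg protein) were incubated 90 min at 37 °C in DMEM-Hepes with 0.5 nM [3H]NMS and a range of unlabeled analogue concentrations. Incubation was stopped by rapid GF/B filtration, followed by ice-cold 0.9% NaCl washes and scintillation counting. Nonspecific binding was defined with 1 μM atropine and subtracted. Ki came from one to three determinations, each run in triplicate.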

[8] = target: T1, Muscarinic acetylcholine receptor M4; assay: Inhibition of binding of [3H]N-Methyl-scopolamine to Muscarinic acetylcholine receptor M4 of NG108-15 cells.; type: cell-based; outline: as §2
[9] = target: T4, Muscarinic acetylcholine receptor M1; assay: Inhibition of binding of [3H]N-Methyl-scopolamine to Muscarinic acetylcholine receptor M1 of transfected A9L cells.; type: cell-based; outline: as §2
[10] = target: T2, Muscarinic acetylcholine receptor M2; assay: Inhibition of binding of [3H]N-Methyl-scopolamine to Muscarinic acetylcholine receptor M2 of rat heart tissue membranes.; type: cell membranes, Membrane; outline: as §1
[11] = target: T4, Muscarinic acetylcholine receptor M1; assay: The compound was tested for the inhibition of binding of [3H]N-Methyl-scopolamine to muscarinic acetylcholine receptor M1r of transfected A9L cells.; type: cell-based; outline: as §3
[12] = target: T3, Muscarinic acetylcholine receptor M3; assay: The compound was tested for the inhibition of binding of [3H]N-Methyl-scopolamine to muscarinic acetylcholine receptor M3 of transfected A9L cells.; type: cell-based; outline: as §3
[13] = target: T2, Muscarinic acetylcholine receptor M2; assay: The compound was tested for the inhibition of binding of [3H]N-Methyl-scopolamine to muscarinic acetylcholine receptor M2 of rat heart tissue membranes; type: cell membranes, Membrane; outline: as §3

T3 sequence (P08483 whole entry): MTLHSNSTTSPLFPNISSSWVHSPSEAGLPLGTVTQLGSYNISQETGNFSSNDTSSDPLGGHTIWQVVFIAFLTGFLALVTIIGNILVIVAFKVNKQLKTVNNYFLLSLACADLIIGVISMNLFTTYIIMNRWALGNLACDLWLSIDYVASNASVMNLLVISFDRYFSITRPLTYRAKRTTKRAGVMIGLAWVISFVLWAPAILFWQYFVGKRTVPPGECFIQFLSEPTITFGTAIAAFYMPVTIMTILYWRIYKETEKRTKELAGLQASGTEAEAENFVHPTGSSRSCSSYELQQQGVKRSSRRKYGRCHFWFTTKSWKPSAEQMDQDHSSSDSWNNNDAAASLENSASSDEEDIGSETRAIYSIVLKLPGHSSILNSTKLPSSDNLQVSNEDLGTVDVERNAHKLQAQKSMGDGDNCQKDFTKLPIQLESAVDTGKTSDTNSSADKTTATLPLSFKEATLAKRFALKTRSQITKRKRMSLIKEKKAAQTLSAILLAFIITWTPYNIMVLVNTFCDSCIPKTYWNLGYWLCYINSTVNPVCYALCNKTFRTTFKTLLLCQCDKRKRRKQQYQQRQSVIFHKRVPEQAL

## CNC(=O)c1ccc(CN2CCN(CC(=O)N3c4ccccc4C(=O)Nc4cccnc43)CC2)cc1
[1]
  Ki: 2940 nM
[2]
  Ki: 2650 nM
[3]
  Ki: 4020 nM
[4]
  Ki: 2840 nM

## CCN1C(=O)c2ccccc2N(C(=O)CN2CCN(C)CC2)c2ncccc21
[5]
  Ki: 8000 nM
[6]
  Ki: 7700 nM

## O=C1Nc2cccnc2N(C(=O)CN2CCN(CCCl)CC2)c2ccccc21
[7]
  Ki: 78 nM
[8]
  Ki: 130 nM
[9]
  Ki: 52 nM
[10]
  Ki: 210 nM

## CN1CCN(CC(=O)N2c3cc(CO[Si](C)(C)C(C)(C)C)ccc3C(=O)Nc3cccnc32)CC1
[11]
  Ki: > 30000 nM
[12]
  Ki: > 30000 nM
[13]
  Ki: 4400 nM
